For data set [1], the target named is Protein arginine N-methyltransferase 5 (Homo sapiens) (UniProt O14744). Description: Inhibition of PRMT5 in TGFbeta1-stimulated human A549 cells assessed as decrease in H3R2me2s protein expression at 500 nM for 4 days by immunoblot analysis. It counts as cell-based. The following applies: time 4.0 day. Put shortly:
(§1)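 Immunoblots of A549 or HS578T cells given or not given 10 nM TGFβ1 for 2 days and 500 nM inhibitor for 4 days. Probes were histone methylarginine marks and EMT-related proteins.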

Data set [2] has as its system A549. Briefly: Anticancer activity against human A549 cells assessed as decrease in cell migration at 500 nM for 4 days by crystal violet staining based matrigel assay. It counts as functional. The following applies: time 4.0 day.
In a further data set the test system is NCI-H1339. Description: Anticancer activity against human NCI-H1339 cells assessed as decrease in TGFbeta1-induced cell invasion at 500 nM for 4 days by crystal violet staining based matrigel assay. Type of data set: functional. The following applies: time 4.0 day.
The test system of another data set is IMR-90. Description: Cytotoxicity against human IMR-90 cells assessed as effect on cell viability at 500 nM for 4 days by microscopic analysis. It counts as toxicity, cell-based. The following applies: imr-90, 96 h, 0.5 µM, time 4 day.
Data set [3] has as its system A549. Description: Anticancer activity against human A549 cells assessed as decrease in TGFbeta1-induced cell invasion at 500 nM for 4 days by crystal violet staining based matrigel assay. It counts as functional. The following applies: time 4.0 day. Put shortly:
(§2)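 Matrigel invasion through 8 μm pores in A549, SK-MES-1 or HS578T cells, with or without 500 nM inhibitor for 4 days and with or without 10 nM TGFβ1 for 2 days. Invaded cells on the membrane underside were stained with crystal violet, imaged by phase-contrast at 20X and counted. Mean ± S.E.M. of three independent experiments; one-way ANOVA.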

In the next data set the test system is SK-MES-1. Description: Anticancer activity against human SK-MES-1 cells assessed as decrease in TGFbeta1-induced cell invasion at 500 nM for 4 days by crystal violet staining based matrigel assay. It counts as functional. The following applies: time 4.0 day. In outline: as §2
Data set [4] addresses Protein arginine N-methyltransferase 5 (Homo sapiens) (UniProt O14744). Briefly: Inhibition of PRMT5 in human IMR-90 cells assessed as effect on histone […] methylation for 4 days by immunoblot analysis. It counts as cell-based. The following applies: time 4.0 day.
Data set [5] has the same target. Description: Inhibition of PRMT5 in TGFbeta1-stimulated human HS578T cells assessed as decrease in H3R2me1 protein expression at 500 nM for 4 days by immunoblot analysis. It counts as cell-based. The following applies: Hs-578T, time 4.0 day. In outline: as §1
(Immunoblotting shows a protein as a band on a membrane.)

Data set [6] has the same target. Description: Inhibition of PRMT5 in TGFbeta1-stimulated human A549 cells assessed as decrease in decrease in E-cadherin protein expression at 500 nM for 4 days by immunoblot analysis. The following applies: time 4.0 day. It counts as cell-based. In outline:
as §1

Data set [7] shares this target. Description: Inhibition of PRMT5 in TGFbeta1-stimulated human A549 cells assessed as increase in vimentin protein expression at 500 nM for 4 days by immunoblot analysis. Type of data set: cell-based. The following applies: time 4.0 day. In outline: as §1
The target is the same in data set [8]. Description: Inhibition of PRMT5 in human A549 cells assessed as decrease in histone […] methylation at 0.01 to 5 uM for 4 days by immunoblot analysis. Type of data set: cell-based. The following applies: dose 0.01-5 µM, time 4.0 day. In outline: (§3)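 A549 cells were exposed to 0, 10 nM, 100 nM, 500 nM, 1 μM or 5 μM for 4 days. Lysates were blotted for SYM10 (methylated SmD3) and GAPDH. Extracted histones were blotted for H4R3me2s and H3, with DB71 staining of the histones.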

In data set [9] the test system is A549. Description: Anticancer activity against human A549 cells assessed as decrease in cell invasion at 500 nM for 4 days by crystal violet staining based matrigel assay. It counts as functional. The following applies: time 4.0 day. Put shortly: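 A549 cells were exposed to 500 nM for 0 or 4 days, then run in a Matrigel invasion assay through 8 μm porous polycarbonate membranes. Crystal violet-stained invaded cells on the underside were imaged by phase-contrast at 20X and quantified. Three independent experiments, mean ± S.E.M., one-way ANOVA.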

For data set [10], the target named is Protein arginine N-methyltransferase 5 (Homo sapiens) (UniProt O14744). Description: Inhibition of PRMT5 in human IMR-90 cells assessed as effect on SmD3 methylation for 4 days by immunoblot analysis. Type of data set: cell-based. The following applies: time 4.0 day.
Protein arginine N-methyltransferase 5 (Homo sapiens), sequence (O14744 whole entry): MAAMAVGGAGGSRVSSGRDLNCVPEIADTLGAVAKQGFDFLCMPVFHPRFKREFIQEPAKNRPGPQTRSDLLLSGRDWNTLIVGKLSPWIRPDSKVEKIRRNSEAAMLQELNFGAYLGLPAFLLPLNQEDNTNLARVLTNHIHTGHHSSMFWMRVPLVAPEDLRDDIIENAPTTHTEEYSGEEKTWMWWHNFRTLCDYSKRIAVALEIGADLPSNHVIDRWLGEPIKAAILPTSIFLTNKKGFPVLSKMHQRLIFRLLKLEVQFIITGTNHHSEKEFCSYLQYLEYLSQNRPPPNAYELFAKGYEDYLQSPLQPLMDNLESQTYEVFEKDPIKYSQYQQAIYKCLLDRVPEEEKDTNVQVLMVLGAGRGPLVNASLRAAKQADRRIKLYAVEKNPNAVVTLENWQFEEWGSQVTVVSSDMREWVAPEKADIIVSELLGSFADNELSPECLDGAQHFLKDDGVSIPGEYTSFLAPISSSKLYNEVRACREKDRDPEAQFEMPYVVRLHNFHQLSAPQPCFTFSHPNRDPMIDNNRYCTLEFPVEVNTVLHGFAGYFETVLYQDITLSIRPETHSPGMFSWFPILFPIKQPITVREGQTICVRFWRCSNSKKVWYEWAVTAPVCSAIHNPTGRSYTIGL
The test system of data set [11] is A549. Briefly: Cytotoxicity against human A549 cells assessed as decrease in cell viability at 500 nM for 4 days by microscopic analysis. It counts as functional, cell-based. The following applies: time 4.0 day.
The next data set deals with Hs-578T. Description: Anticancer activity against human Hs-578T cells assessed as decrease in TGFbeta1-induced cell invasion at 500 nM for 4 days by crystal violet staining based matrigel assay. Type of data set: functional. The following applies: time 4.0 day. Put shortly:
as §2

Another data set deals with NCI-H460. Description: Anticancer activity against human NCI-H460 cells assessed as decrease in TGFbeta1-induced cell invasion at 500 nM for 4 days by crystal violet staining based matrigel assay. The following applies: time 4.0 day. Type of data set: functional.
Data set [12] has as its target Protein arginine N-methyltransferase 5 (Homo sapiens) (UniProt O14744). Description: Inhibition of PRMT5 in TGFbeta1-stimulated human HS578T cells assessed as decrease in H3R2me2s protein expression at 500 nM for 4 days by immunoblot analysis. It counts as cell-based. The following applies: Hs-578T, time 4.0 day. Put shortly: as §1
For data set [13] the target is unchanged. Description: Inhibition of PRMT5 in human A549 cells assessed as decrease in SmD3 methylation at 0.01 to 5 uM for 4 days by immunoblot analysis. It counts as cell-based. The following applies: dose 0.01-5 µM, time 4.0 day. In outline:
as §3

The target is the same in data set [14]. Description: Inhibition of PRMT5 in TGFbeta1-stimulated human A549 cells assessed as decrease in H3R2me1 protein expression at 500 nM for 4 days by immunoblot analysis. It counts as cell-based. The following applies: time 4.0 day. In outline:
as §1

In data set [15] the test system is A549. Briefly: Anticancer activity in human A549 cells assessed as TGFbeta1-induced cell morphology change for 4 days by microscopic analysis. It counts as functional, cell-based. The following applies: dose 500.0 nM, time 4.0 day. In outline: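 A549 cells were given or not given 500 nM for 4 days and 10 nM TGFβ1 for 2 days. Cell morphology was imaged by microscopy, with inserts at higher magnification.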

Data set [16] deals with Protein arginine N-methyltransferase 5 (Homo sapiens) (UniProt O14744). Briefly: Inhibition of PRMT5 in TGFbeta1-stimulated human A549 cells assessed as increase in snail protein expression at 500 nM for 4 days by immunoblot analysis. Type of data set: cell-based. The following applies: time 4.0 day. In outline:
as §1

For data set [17] the target is unchanged. Briefly: Inhibition of PRMT5 in TGFbeta1-stimulated human HS578T cells assessed as decrease in H4R3me2s protein expression at 500 nM for 4 days by immunoblot analysis. Type of data set: cell-based. The following applies: Hs-578T, time 4.0 day. In outline:
as §1

The target is the same in data set [18]. Description: Inhibition of PRMT5 in TGFbeta1-stimulated human A549 cells assessed as decrease in H4R3me2s protein expression at 500 nM for 4 days by immunoblot analysis. It counts as cell-based. The following applies: time 4.0 day. In outline:
as §1

The structures appear in SMILES notation. Calls of active or inactive are those of the source. The rule behind the calls is not given here.

Turning to `O=C(NC[C@H](O)CN1CCc2ccccc2C1)c1ccnc(NC2CCC2)c1`, the inhibition entry (in data set [1]; in the data set with A549 [2]; with NCI-H1339; with A549 [3]; with SK-MES-1; in data set [5]) was “Active” throughout. The inhibition entry (in data set [6]; in data set [7]; in [8]; with A549 [9]; with A549 [11]; with Hs-578T) was “Active” each time. For the same compound, the inhibition entry (in the data set on NCI-H460; in [12]; in data set [13]; in data set [14]; in data set [16]; in [17]) was “Active” in each case. For the same compound, in [18], the inhibition entry was “Active”. In addition, the Activity entry in the data set on IMR-90 is listed as “Non-Toxic”. Also, the inhibition entry in data set [4] and in data set [10] was “inactive” throughout. The outcome with A549 [15] was Active.

For the origin of these results see ChEMBL document CHEMBL5712076, “A TGFβ-PRMT5-MEP50 axis regulates cancer cell invasion through histone H3 and H4 arginine methylation coupled transcriptional activation and repression” (Oncogene, 2017).
